OX1R antag-1 – blocks the human orexin 1 receptor. O43613. AID 434989. 330,000 tested, 0.43% active. CHO/OX1R cells, Fluo-8 calcium fluorescence, orexin A. inhibition, % at 5 µM;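 active = inhibition above its plate's threshold, mean inhibition of all tested compounds on the plate plus 3 SD, cut at about 37% in these data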;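 also: 0% = orexin A challenge wells and 100% = SB-334867-A antagonist wells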
TRPML3 agonist – activates the human TRPML3 channel. Q8TDD5. activation, % at 3 µM. HEK293 TRPML3-YFP, Fluo-8 calcium fluorescence; 100% = the carbachol control signal. 220,000 tested, 0.29% active. AID 1448;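 active = activation above its plate's cutoff, the mean activation of the plate's test wells plus 3 SD, cut at about 12% in these data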;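 also: 0% = DMSO only wells and 100% = carbachol wells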
Target sequence (Q8TDD5 whole entry, looked up): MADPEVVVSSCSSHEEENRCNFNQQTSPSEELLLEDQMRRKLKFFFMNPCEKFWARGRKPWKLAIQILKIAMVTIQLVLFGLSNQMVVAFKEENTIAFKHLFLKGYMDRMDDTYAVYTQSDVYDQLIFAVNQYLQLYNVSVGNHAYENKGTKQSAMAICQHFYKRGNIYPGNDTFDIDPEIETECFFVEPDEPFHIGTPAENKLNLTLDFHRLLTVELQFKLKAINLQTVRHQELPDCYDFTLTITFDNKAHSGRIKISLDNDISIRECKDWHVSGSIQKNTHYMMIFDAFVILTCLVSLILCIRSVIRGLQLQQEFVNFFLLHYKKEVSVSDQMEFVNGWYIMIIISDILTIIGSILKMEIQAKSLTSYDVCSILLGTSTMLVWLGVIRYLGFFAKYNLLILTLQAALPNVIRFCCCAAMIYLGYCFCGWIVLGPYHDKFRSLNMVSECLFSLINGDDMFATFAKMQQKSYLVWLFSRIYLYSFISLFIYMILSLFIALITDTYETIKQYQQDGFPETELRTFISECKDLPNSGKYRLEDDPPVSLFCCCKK
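Test system – HEK293 line with stable expression of human TRPML3-YFP channel · Control set – carbachol 87 µM final as high control (100%), DMSO as low control (0%) · Signal – Fluo-8 calcium dye fluorescence, ex 470-495, em 515-575 nm · Incubation – 1-h 37 °C dye load, 5-s basal, 120-s post-compound reads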
GPR7 antag – antagonists of human GPR7 (neuropeptides B/W receptor 1); GPR7-expressing cells, fluorescence antagonist assay; inhibition, % at 4.4 µM; 290,000 tested, 1.1% active; AID 1861; in the data active = inhibition above about 16%, passing the limit was not always enough;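 also: cells stimulated with the agonist NPW; 0% = agonist with vehicle and 100% = vehicle without agonist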
CHO parental Ca – counter-screen for OX1R antagonists: effect in parental CHO cells; parental CHO-K1, ATP-induced calcium, Fluo-8 fluorescence; inhibition, % at 5.6 µM; 330,000 tested, 0.63% active;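 active = inhibition above that plate's mean sample inhibition plus 3 SD, cut at about 26% in these data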;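 also: 0% = ATP-challenged DMSO wells and 100% = DMSO wells without ATP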
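Measured by: calcium-sensitive Fluo-8 fluorescence / Test system: CHO parental line / Controls: ATP-challenged DMSO wells low, unchallenged DMSO wells high / Measure: % inhibition / Compound: single nominal dose of 5.6 µM per compound / Replicates: single well per compound, no replicates / Reagent: ATP as calcium-mobilizing challenge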
TRPN1 ag – zebrafish TRPN1 (NompC) channel agonism. activation, % at 3 µM. HEK293 zebrafish TRPN1-YFP, Fluo-8 calcium fluorescence; 100% = response to 87 µM carbachol. 220,000 tested, 0.18% active;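 active = activation above its plate's cutoff, the mean activation of test wells on that plate plus 3 SD, cut at about 19% in these data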;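 also: 0% = DMSO alone and 100% = 87 µM carbachol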
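System: zebrafish TRPN1-YFP in HEK293 cells / Dosing: 3 µM single point / Timing: dye loading 1 h at 37 °C, then 30 min room temperature / Signal: Fluo-8 calcium fluorescence, excitation 470-495 nm, emission 515-575 nm / Read-out basis: percent activation from peak over basal fluorescence ratio, control-normalized / Control set: high carbachol 87 µM, low DMSO alone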
OX1R antag-2 – OX1R (human) antagonism; OX1R-expressing cells, FRET antagonist read-out; inhibition, % at 6.6 µM; O43613; 330,000 tested, 1.8% active; AID 485270; in the data active = inhibition mostly above about 38%, no sharp cut-off; inactive = mostly below about 40%;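 also: 0% = agonist challenge alone and 100% = reference antagonist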
GPR7 antag cf – confirmation of human GPR7 antagonists; shares compounds with GPR7 antag; GPR7-expressing cells, calcium fluorescence antagonist mode; inhibition, % at 4.4 µM; 2,400 tested, 52% active; in the data active = inhibition above about 24%;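 also: stimulated with the GPR7 agonist NPW; 0% = agonist plus vehicle and 100% = vehicle alone without agonist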
MCHR1 antag – counter-screen for GPR7 antagonists: antagonists of human MCHR1; inhibition, % at 4.4 µM; MCHR1-expressing cells, fluorescence antagonist assay; 2,400 tested, 62% active; AID 2148; shares compounds with GPR7 antag; in the data active = inhibition above about 22%;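 also: 0% = vehicle with agonist and 100% = vehicle without agonist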
Active calls of the source: *; . = not tested or not shown. An excerpt weighted towards active compounds, which were near 3.2% of everything screened.

SMILES | OX1R antag-1 | TRPML3 agonist | GPR7 antag | CHO parental Ca | TRPN1 ag | OX1R antag-2 | GPR7 antag cf | MCHR1 antag
CCC(=O)c1cn(Cc2ccc(C#N)cc2)c2ccccc12 | -13.0 | 1.1 | 27.4* | -5.4 | -1.8 | 15.0 | 14.1 | 14.6
CC[C@@]1(O)C(=O)OCc2c1cc1n(c2=O)Cc2cc3ccccc3nc2-1 | -4.7 | 0.7 | -9.2 | -7.5 | 1.2 | 54.8 | . | .
N#CCCn1cc(C(=O)Nc2ccc([N+](=O)[O-])cc2)c(-c2ccc3c(c2)OCCO3)n1 | -0.1 | 0.9 | 25.0* | -9.2 | 1.6 | 0.3 | 0.7 | 12.8
Cc1[nH]c2ccc(OC(F)(F)F)cc2c1CCNCc1cccc([N+](=O)[O-])c1 | 13.8 | . | 43.0* | 29.0* | . | 10.9 | 35.0* | 74.9*
Nc1nonc1C(=O)N/N=C/c1ccc([N+](=O)[O-])o1 | -5.7 | 1.5 | -6.8 | -1.7 | 2.0 | 75.0* | . | .
O=C1N(c2nncs2)CCN1[N+](=O)[O-] | -12.8 | -0.3 | -5.5 | 10.7 | -0.9 | 9.4 | . | .
COC(=O)Nc1ccc(N=C(N)N[N+](=O)[O-])cc1 | 7.6 | 0.8 | -5.2 | -7.5 | 0.9 | 30.5 | . | .
CCC1(OC(=O)CN)C(=O)OCc2c1cc1n(c2=O)Cc2cc3ccccc3nc2-1 (centres undefined) | -7.9 | 0.7 | -5.4 | -12.6 | 1.6 | 55.8* | . | .
Cc1ccc2ccccc2c1NC(=O)CNC1CCCCC1 | -30.3 | 0.1 | 7.7 | -12.3 | 0.8 | 8.9 | . | .
O=C1NC(=O)N(c2ccc3c(c2)OCO3)C(=O)/C1=C/c1ccc(N2CCCCC2)o1 | -4.7 | 1.8 | -5.6 | -1.6 | 2.4 | 61.1* | . | .
C[C@]12CC[C@H](O)CC1=CCC1C2CC[C@]2(C)C(=O)[C@H](Br)CC12 (some centres undefined) | 6.4 | . | . | -14.7 | . | 6.6 | . | .
Cc1cc(C)n(-c2ccc(NN=C(C#N)C#N)cc2)n1 | 13.8 | 17.6* | 0.9 | 27.4 | 31.9* | 59.6 | . | .
CCOc1cc2c(cc1OCC)-n1cccc1C(c1ccc(C)cc1C)NC2 (centres undefined) | -35.1 | . | 37.9* | -22.5 | . | -6.3 | 19.4 | 23.1*
CN(C)C1(CNC(=O)Nc2ccc(Cl)c(Cl)c2)CCCCC1 | -12.9 | . | 30.3* | -19.2 | . | 19.2 | 42.9* | 47.1*
Cc1cc(C)c(Cn2c(C(=O)O)c(C=O)c3ccccc32)c(C)c1 | -2.1 | -0.5 | 3.7 | -10.1 | -0.5 | 0.2 | . | .
COc1ccc(CN2CCCC(C(=O)c3ccc(Cl)cc3)C2)c(O)c1 (centres undefined) | -27.3 | . | -8.3 | -17.0 | . | 10.0 | . | .
COC12C(COC(N)=O)C3=C(C(=O)C(C)=C(N)C3=O)N1CC1C2N1C (centres undefined) | 3.8 | -0.1 | -6.1 | -5.5 | -0.4 | 56.7* | . | .
CCOc1cccc(CNCCc2c(C)[nH]c3ccc(OC(F)(F)F)cc23)c1O | 55.3* | . | 53.4* | 85.0* | . | 15.0 | 84.2* | 95.1*
Cc1ccc(OP(N)(=O)Oc2ccc(C)cc2)cc1 | -11.7 | 0.6 | -6.0 | 2.9 | -0.5 | 19.9 | . | .
N=c1c[n+](C2CCCCC2)[n-]o1 | 7.3 | 1.2 | -4.7 | 2.6 | 1.7 | 8.1 | . | .
Cn1c(=O)[nH]c2nncnc2c1=O | 4.7 | . | . | -2.0 | . | 70.1* | . | .
CN(C)C1(CNC(=O)c2ccc(NS(=O)(=O)c3ccc(Cl)c(Cl)c3)cc2)CCCCC1 | -5.6 | . | . | -7.9 | . | 3.9 | . | .
CC(C)(C)c1cc([N+](=O)[O-])cc(C(C)(C)C)c1O | 2.7 | 11.3 | 2.6 | 2.5 | 16.8 | 45.2 | . | .
CCc1cccc(CC)c1NC(=S)N1CC2CC(C1)c1cccc(=O)n1C2 (centres undefined) | -15.0 | 0.3 | -6.0 | 3.1 | 0.9 | 4.6 | . | .
Cc1ccc(OCC(=O)N2CCN(Cc3ccc([N+](=O)[O-])cc3)CC2)cc1 | -8.8 | 2.5 | 21.4* | 4.5 | 6.7 | 10.0 | 28.0* | 35.7*
SMILES | OX1R antag-1 | TRPML3 agonist | GPR7 antag | CHO parental Ca | TRPN1 ag | OX1R antag-2 | GPR7 antag cf | MCHR1 antag
CCOc1ccc(N=Cc2c(O)n(-c3cc(C)cc(C)c3)c(=O)[nH]c2=O)cc1 | -19.2 | 0.1 | 24.1* | -3.2 | 0.2 | 9.0 | -4.2 | 6.9
CC(C)N(Cc1ccco1)/N=C/c1c(O)n(Cc2ccccc2)c(=O)[nH]c1=O | -27.3 | -0.1 | 7.4 | -18.9 | -1.4 | 8.7 | . | .
N#Cc1ccc(Cn2cc(C=O)c3ccccc32)cc1 | -3.2 | . | -1.7 | 0.8 | . | 8.2 | . | .
O=[N+]([O-])c1ccc(-[n+]2c(-c3ccccc3)cc(-c3ccccc3)cc2-c2ccccc2)cc1 | -17.4 | . | 15.2 | -9.2 | . | 28.9 | . | .
NC(=O)c1cc(N2CC2)c([N+](=O)[O-])cc1[N+](=O)[O-] | 5.2 | . | . | 1.5 | . | 73.6* | . | .
CC[C@@]1(O)C(=O)OCc2c1cc1n(c2=O)Cc2cc3c(NC(=O)CN)cccc3nc2-1 | 10.8 | 1.7 | 11.4 | -5.8 | -1.0 | 38.2* | . | .
CCOc1ccc(-c2cc(C)[n+](CCO)c(-c3ccc(OCC)cc3)c2)cc1 | -10.3 | 0.7 | -1.8 | 10.5 | 1.1 | 15.2 | . | .
CC(=O)OC1(Cc2ccccc2)CN2CCC1c1ccccc12 (centres undefined) | -7.7 | -0.3 | 3.3 | -14.1 | 0.2 | 9.1 | . | .
CCN1/C(=C\C=C\C2=[N+](CC)c3ccccc3C2(C)C)C(C)(C)c2ccccc21 | 108.3* | 158.5* | 98.2* | 100.0* | 316.8* | 21.6 | 102.7* | 105.5*
CC(C)OCCCNC(=O)c1c(N)n(CC2CCCO2)c2nc3ccccc3nc12 (centres undefined) | -20.6 | 1.0 | 15.4* | -24.2 | -1.5 | 11.9 | . | .
Cc1cccc(OCC(=O)N2CCN(Cc3ccc([N+](=O)[O-])cc3)CC2)c1 | -8.2 | 1.1 | 13.3 | 14.9 | 2.1 | 2.4 | . | .
O=C(Cc1cc(=O)[nH]c(=O)[nH]1)N1CCN(CCO)CC1 | . | 1.2 | -11.8 | . | 2.8 | . | . | .
CC(=O)c1cn(CC(=O)NCCc2c[nH]c3ccccc23)c2ccccc12 | -1.1 | . | 25.1* | 11.5 | . | 20.4 | 2.9 | 51.4*
Cc1nn(Cc2ccccc2)c(C)c1C(=O)OCC(=O)Nc1cccc(S(N)(=O)=O)c1 | -23.3 | 1.0 | -3.0 | -15.0 | 1.0 | 6.8 | . | .
CCOC(=O)C(O)(c1ccc(NC(=S)NC(=O)c2ccc(Cl)cc2Cl)c(C)c1)C(F)(F)F (centres undefined) | 47.3* | 11.9* | 88.4* | 49.8* | 22.1* | 11.5 | 93.3* | 97.0*
COc1cccc(N(C(C)=O)C2=NCCCS2)c1 | -12.1 | . | -15.7 | -4.6 | . | 5.7 | . | .
O=[N+]([O-])c1ccccc1-c1cc(-c2ccccc2)cc(-c2ccccc2)[n+]1Cc1ccccc1Cl | 69.8* | . | . | 68.1* | . | 34.3 | . | .
